Data on seven compounds can be found in ChEMBL document CHEMBL1122774, “Tri- and tetrapeptide analogues of kinins as potential renal vasodilators” (J Med Chem, 1984).

Where “and” joins values, the source holds several entries; their conditions need not be identical. Equal values may be shown once. Square brackets hold non-standard residues; d marks the D form. Peptide text beside a SMILES is read from it. * marks the point of attachment. ξ: configuration not given here. Butanoyl(4-(4-HOPh)) = O=C(CCCc1ccc(O)cc1)*; ξαMeF = CC(N)(Cc1ccccc1)C(=O)O; Bz = O=C(c1ccccc1)*

Data set [1] concerns Canis familiaris. Description: In vivo percent change in canine mean arterial blood pressure (MABP) at 300 ug/Kg/min. It is filed as functional, Canis lupus familiaris. The procedure, abridged: (§1)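 Primary screen in anesthetized dogs (7-17 kg). Drug infused separately at 3, 30 and 300 µg/(kg min), each infusion lasting 5 min, at about 15-min intervals. Read-outs are renal blood flow, mean arterial blood pressure, heart rate, and RVR (MABP / mean RBF), as percent change. Significance thresholds are defined per number of dogs; n = 1-3 dogs.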

For data set [2], the system named is Canis familiaris. Put plainly: In vivo percent change in canine renal vascular resistance (RVR) at 3 ug/Kg/min. It is filed as functional, Canis lupus familiaris. Put shortly:
as §1

The subject of data set [3] is Canis familiaris. Description: Compound was evaluated for renal vasodilator activity and represented as ED15 (intravenous administration). It is filed as functional. Conditions: Canis lupus familiaris. The procedure, abridged: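 Secondary protocol in anesthetized dogs with iv infusion at progressively increasing rates, each level infused 5 min. Potency is the cumulative dose (µg/kg) that lowered renal vascular resistance (MABP / mean RBF) by 15%. Minimum change needed for significance (p = 0.95) is 16% for RVR.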

Data set [4] has as its system Canis familiaris. Put plainly: In vivo percent change in canine heart rate at 3 ug/Kg/min. It is filed as functional, Canis lupus familiaris. Put shortly: as §1
Data set [5] deals with Canis familiaris. Description: In vivo percent change in canine renal vascular resistance (RVR) at 300 ug/Kg/min. It is filed as functional, Canis lupus familiaris. The procedure, abridged: as §1
Data set [6] has as its system Canis familiaris. Description: In vivo percent change in canine mean arterial blood pressure (MABP) at 3 ug/Kg/min. It is filed as functional, Canis lupus familiaris. Put shortly:
as §1

The nature of data set [7]: Ratio of ED20 of MABP (mean arterial blood pressure) to the ED15 of RVR ( renal vascular resistance). It is filed as functional. The procedure, abridged: (§2)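 Anesthetized dogs in the secondary cumulative-infusion protocol, each dose level 5 min. Selectivity ratio is the dose giving a 20% change in mean arterial blood pressure divided by the cumulative dose lowering renal vascular resistance 15% (RVR ED15).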

The subject of data set [8] is Canis familiaris. Put plainly: In vivo percent change in renal blood flow at 30 ug/Kg/min. It is filed as functional, Canis lupus familiaris, Kidney. Put shortly:
as §1

The test system of data set [9] is Canis familiaris. Description: Renal vasodilator activity in anesthetized dogs and percent change in renal vascular resistance (RVR) was determined at 30 ug/Kg/min. It is filed as functional, Canis lupus familiaris. Put shortly:
as §1

In data set [10] the test system is Canis familiaris. Put plainly: In vivo percent change in canine heart rate at 30 ug/Kg/min. It is filed as functional, Canis lupus familiaris. Put shortly: as §1
For data set [11], the system named is Canis familiaris. Put plainly: Renal vasodilator activity in anesthetized dogs and percent change in heart rate (HR) was determined at 300 ug/Kg/min. It is filed as functional, Canis lupus familiaris. Put shortly:
as §1

Data set [12] is described as follows: Ratio of ED30 of iliac vascular resistant (IVR) to the ED15 of RVR (renal vascular resistance). It is filed as functional. The procedure, abridged:
(§3)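 Anesthetized dogs in the secondary cumulative-infusion protocol, each dose level 5 min. Selectivity ratio is the dose giving a 30% change in iliac vascular resistance divided by the RVR ED15, the cumulative dose decreasing renal vascular resistance by 15%.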

For data set [13], the system named is Canis familiaris. Put plainly: In vivo percent change in canine renal blood flow (RBF) at 3 ug/Kg/min. It is filed as functional, Canis lupus familiaris, Kidney. The procedure, abridged: as §1
Data set [14] relates to Canis familiaris. Description: In vivo percent change in canine mean arterial blood pressure (MABP) at 30 ug/Kg/min. It is filed as functional, Canis lupus familiaris. The procedure, abridged: as §1
Data set [15] is described as follows: Average max percent decrease in RVR (renal vascular resistance) was determined. The procedure, abridged:
(§4)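 Secondary protocol in anesthetized dogs. Drug given as iv infusion at progressively increasing rates, each dose level for 5 min. The maximum effect is taken as the largest percent decrease in renal vascular resistance (RVR) reached with the compound. RVR is calculated as mean arterial blood pressure / mean renal blood flow.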

The subject of data set [16] is Canis familiaris. Description: In vivo percent change in canine renal blood flow (RBF) at 300 ug/Kg/min. It is filed as functional, Canis lupus familiaris, Kidney. Put shortly:
as §1

The nature of data set [17]: Ratio of ED20 of MABP (mean arterial blood pressure) to the ED15 of RVR (renal vascular resistance). It is filed as functional. The procedure, abridged: as §2
The test system of data set [18] is Canis familiaris. Description: Renal vasodilator activity in anesthetized dogs was determined as percent change in heart rate (HR) at 30 ug/Kg/min. It is filed as functional, Canis lupus familiaris. The procedure, abridged:
as §1

Data set [19] can be described thus: Average max percent decrease in RVR (renal vascular resistance) was determined. The procedure, abridged:
as §4

Data set [20] concerns Canis familiaris. Description: In vivo percent change in canine heart rate at 300 ug/Kg/min. It is filed as functional, Canis lupus familiaris. Put shortly: as §1
Data set [21] has as its system Canis familiaris. Description: In vivo percent change in canine renal vascular resistance (RVR) at 30 ug/Kg/min. It is filed as functional, Canis lupus familiaris. The procedure, abridged:
as §1

Data set [22] deals with Canis familiaris. Put plainly: Renal vasodilator activity in anesthetized dogs and percent change in renal vascular resistance (RVR) was determined at 300 ug/Kg/min. It is filed as functional, Canis lupus familiaris. The procedure, abridged:
as §1

Data set [23] can be described thus: Ratio of ED30 of iliac vascular resistant (IVR) to the ED15 of RVR(renal vascular resistance). It is filed as functional. The procedure, abridged:
as §3

`COc1ccc(CC(C)(NC(=O)[C@@H]2CCCN2C(=O)CCCc2ccc(O)cc2)C(=O)N[C@@H](CCCN=C(N)N)C(=O)O)cc1OC` (stereo partly drawn): the Change with Canis familiaris [1] is listed as -32%; with Canis familiaris [2], -6.7%; in the data set with Canis familiaris [4], 1.7%; with Canis familiaris [5] it was -44.5%; in the data set with Canis familiaris [6] it was -2.7%; in the data set on Canis familiaris [8], 18%. Besides, the Change is -21.3% in the data set with Canis familiaris [9]; 6.3% in the data set on Canis familiaris [10]; 16% in the data set with Canis familiaris [11]; 4.3% with Canis familiaris [13]; -7.7% in the data set with Canis familiaris [14]; 29.5% in the data set on Canis familiaris [16]. The same compound registered an ED15 in the data set on Canis familiaris [3] of 506 µg/kg. The Ratio in data set [7] and in [12] was over 12 in each case. The same compound returned a Decrease in data set [15] of 31%.
Turning to `CC(Cc1ccccc1)(NC(=O)[C@@H]1CCCN1C(=O)CCCc1ccc(O)cc1)C(=O)NCC(=O)N1CCC[C@H]1C(=O)O` (stereo partly drawn) ({Butanoyl(4-(4-HOPh))}-P[ξαMeF]GP-OH), the Change with Canis familiaris [1] was -6%; in the data set with Canis familiaris [2], -18%; in the data set with Canis familiaris [4] it was 6%; in the data set with Canis familiaris [18] it was 10%; with Canis familiaris [5] it was -17%; in the data set on Canis familiaris [6], -5%. In addition, the Change is reported as 16% in the data set on Canis familiaris [8]; -21% in the data set with Canis familiaris [9]; 17% in the data set on Canis familiaris [13]; -9% with Canis familiaris [14]; 14% with Canis familiaris [16]; 6% with Canis familiaris [20]. Besides, the figures for the Ratio in [17] and in data set [12] were over 1226 and over 1230, respectively. In the data set with Canis familiaris [3], the ED15 was found to be 4.9 µg/kg. For the same compound, in [19], the Decrease was found to be 20%.
As to `CC(Cc1ccccc1)(NC(=O)[C@@H]1CCCN1C(=O)c1ccccc1)C(=O)N[C@@H](CCCN=C(N)N)C(=O)O` (stereo partly drawn) (Bz-Pro-[ξαMeF]-Arg-OH), the Change in the data set on Canis familiaris [1] is -4%; in the data set with Canis familiaris [2], -5%; in the data set on Canis familiaris [21], -2%; in the data set on Canis familiaris [4] it was -6%; in the data set on Canis familiaris [5], 0%; in the data set on Canis familiaris [6], -1%. Also, the Change in the data set with Canis familiaris [8] was 3%; with Canis familiaris [10], 3%; with Canis familiaris [11], 6%; with Canis familiaris [13], 4%; in the data set with Canis familiaris [14], 1%; in the data set on Canis familiaris [16], -3%.
With `CC(Cc1ccccc1)(NC(=O)[C@@H]1CCCN1C(=O)CCCc1ccc(O)cc1)C(=O)NCCCN.Cl` (stereo partly drawn), the Change in the data set on Canis familiaris [1] is -1.4%; with Canis familiaris [2] it was 4%; with Canis familiaris [4] it was 0.7%; with Canis familiaris [22] it was -11.3%; with Canis familiaris [6], -0.7%; in the data set on Canis familiaris [8], 4.3%. The Change is given as -4.7% with Canis familiaris [9]; 1.3% with Canis familiaris [10]; 3.3% in the data set on Canis familiaris [13]; 3% in the data set on Canis familiaris [14]; 11.7% with Canis familiaris [16]; 8% in the data set on Canis familiaris [20].
Take H-RPPGFSPFR-OH [BRADYKININ]: in the data set with Canis familiaris [3], the ED15 is 2.8 µg/kg. For the same compound, the Ratio in data set [7] is 7 and 8; in data set [23], 25.
Consider `CC(Cc1ccccc1)(NC(=O)[C@@H]1CCCN1C(=O)CCCc1ccccc1)C(=O)N1CCC[C@H]1C(=O)O` (stereo partly drawn), for which the Change with Canis familiaris [1] is 1%; in the data set on Canis familiaris [2], -8%; in the data set with Canis familiaris [4], 0%; in the data set on Canis familiaris [22] it was -3%; with Canis familiaris [6] it was 0.5%; with Canis familiaris [8], 2%. Also, the Change in the data set with Canis familiaris [9] is -2%; in the data set with Canis familiaris [10], 0%; with Canis familiaris [13], 3%; with Canis familiaris [14], 0%; in the data set on Canis familiaris [16] it was 4%; with Canis familiaris [20] it was -2%.
Consider `CC(Cc1ccccc1)(NC(=O)[C@@H]1CCCN1)C(=O)NCCCN.Cl.Cl` (stereo partly drawn), for which the Change is listed as -1% in the data set on Canis familiaris [1]; -4% in the data set on Canis familiaris [2]; -1% in the data set on Canis familiaris [21]; -1% with Canis familiaris [4]; -3% in the data set with Canis familiaris [5]; 1% in the data set with Canis familiaris [6]. For the same compound, the Change in the data set with Canis familiaris [8] is reported as 1%; in the data set on Canis familiaris [10], -1%; with Canis familiaris [11], 0%; with Canis familiaris [13] it was 5%; with Canis familiaris [14] it was -1%; in the data set with Canis familiaris [16], 2%.
